Measured values as given in ChEMBL document CHEMBL1132538, “Potential multifunctional inhibitors of HIV-1 reverse transcriptase. Novel [AZT]-[TSAO-T] and [d4T]-[TSAO-T] heterodimers modified in the linker and in the dideoxynucleoside region” (J Med Chem, 1999).
pEC50: −log10 of the molar value.

What was measured:
CCRF-CEM [1] = experiment: Inhibition of HIV-1 induced cytopathicity against CEM cell; type: functional, cell-based; details: Homo sapiens
How it was run: (§1)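 HIV-1 or HIV-2 at ~100 CCID50 per mL infecting CEM (4 × 10^5 cells/mL) or MT-4 (3 × 10^5 cells/mL) cells, mixed 1:1 with compound dilutions in microtiter wells. After 4 days, giant cell formation (CEM) or virus-induced cytopathicity (MT-4) scored microscopically.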

MT4 [2] = experiment: Cytostatic concentration against MT-4 cell; type: functional; details: Homo sapiens
CCRF-CEM [3] = experiment: Cytostatic concentration against CEM cell; type: functional; details: Homo sapiens
MT4 [4] = experiment: Inhibition of HIV-1 induced cytopathicity against MT-4 cell; type: functional, cell-based; details: Homo sapiens; how it was run: as §1
CCRF-CEM [5] = experiment: Inhibition of HIV-2 induced cytopathicity against CEM cell; type: functional, cell-based; details: Homo sapiens
How it was run: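 CEM cells at 4 × 10^5 per mL infected with HIV-2 at ∼100 CCID50 per mL of cell suspension, then mixed 1:1 with serial compound dilutions. Giant cell formation scored microscopically after 4 days.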

MT4 [6] = experiment: Inhibition of HIV-2 induced cytopathicity against MT-4 cell; type: functional, cell-based; details: Homo sapiens; how it was run: as §1
CEM (human) = experiment: Inhibition of HIV-2 induced cytopathicity against CEM cell
MT-4 (human) = experiment: Cytostatic concentration against MT-4 cell

SMILES | pEC50 (CCRF-CEM [1]) | pEC50 (CCRF-CEM [5]) | CC50 (MT4 [2]) [µM] | CC50 (CCRF-CEM [3]) [µM] | pEC50 (MT4 [4]) | pEC50 (MT4 [6]) | pEC50 (CEM (human)) | CC50 (MT-4 (human)) [µM]
COC(=O)C(C)NP(=O)(OCC1OC(n2cc(C)c(=O)n(CCCBr)c2=O)CC1N=[N+]=[N-])Oc1ccccc1 (stereo unspecified) | < 4.30 | < 4.30 | 44 | 41 | < 4.30 | < 4.30 | – | –
Cc1cn([C@@H]2O[C@H](CO[Si](C)(C)C(C)(C)C)C3(OS(=O)(=O)C=C3N)[C@H]2O[Si](C)(C)C(C)(C)C)c(=O)[nH]c1=O (stereo partly specified) | 7.30 | – | – | – | – | < 5.22 | < 5.22 | 12
COC(=O)C(C)NP(=O)(OC[C@H]1C=C[C@@H](n2cc(C)c(=O)n(CCCCCCn3c(=O)c(C)cn([C@@H]4O[C@H](CO[Si](C)(C)C(C)(C)C)[C@@]5(OS(=O)(=O)C=C5N)[C@H]4O[Si](C)(C)C(C)(C)C)c3=O)c2=O)O1)Oc1ccccc1 (stereo partly specified) | 6.40 | < 4.30 | 37 | > 250 | 6.24 | < 4.30 | – | –
Cc1cn([C@@H]2O[C@H](CO[Si](C)(C)C(C)(C)C)[C@@]3(OS(=O)(=O)C=C3N)[C@H]2O[Si](C)(C)C(C)(C)C)c(=O)n(CC#Cc2cn([C@@H]3C[C@@H](N=[N+]=[N-])[C@H](CO)O3)c(=O)[nH]c2=O)c1=O | 6.70 | – | 31 | > 250 | 6.48 | < 5.00 | – | –
Cc1cn([C@@H]2O[C@H](CO[Si](C)(C)C(C)(C)C)[C@@]3(OS(=O)(=O)C=C3N)[C@H]2O[Si](C)(C)C(C)(C)C)c(=O)n(CC#Cc2cn([C@@H]3C=C[C@H](CO)O3)c(=O)[nH]c2=O)c1=O | 6.96 | < 5.00 | 8 | 21 | 6.74 | < 5.00 | – | –
COC(=O)C(C)NP(=O)(OC[C@@H]1O[C@H](n2cc(C)c(=O)n(CCCCCCn3c(=O)c(C)cn([C@@H]4O[C@H](CO[Si](C)(C)C(C)(C)C)[C@@]5(OS(=O)(=O)C=C5N)[C@H]4O[Si](C)(C)C(C)(C)C)c3=O)c2=O)C[C@H]1O)Oc1ccccc1 (stereo partly specified) | 6.60 | < 4.30 | 25 | 104 | 6.03 | < 4.30 | – | –
Cc1cn([C@@H]2O[C@H](CO[Si](C)(C)C(C)(C)C)[C@@]3(OS(=O)(=O)C=C3N)[C@H]2O[Si](C)(C)C(C)(C)C)c(=O)n(CC#Cc2cn([C@@H]3C[C@@H](O)[C@H](CO)O3)c(=O)[nH]c2=O)c1=O | 6.26 | < 5.00 | 15 | 21 | 6.36 | < 5.00 | – | –
COC(=O)C(C)NP(=O)(OC[C@@H]1O[C@H](n2cc(C)c(=O)n(CCCCCCn3c(=O)c(C)cn([C@@H]4O[C@H](CO[Si](C)(C)C(C)(C)C)[C@@]5(OS(=O)(=O)C=C5N)[C@H]4O[Si](C)(C)C(C)(C)C)c3=O)c2=O)C[C@H]1N=[N+]=[N-])Oc1ccccc1 (stereo partly specified) | 5.77 | < 3.60 | > 250 | > 250 | – | < 3.60 | – | –
COC(=O)C(C)NP(=O)(OCC1OC(n2cc(C)c(=O)n(CCCCCCBr)c2=O)CC1N=[N+]=[N-])Oc1ccccc1 (stereo unspecified) | < 5.00 | < 5.00 | 22 | 22 | < 5.00 | < 5.00 | – | –

More lines, main results first:

pEC50 (CCRF-CEM [1]) | pEC50 (CCRF-CEM [5]) | SMILES | CC50 (MT4 [2]) [µM] | CC50 (CCRF-CEM [3]) [µM] | pEC50 (MT4 [4]) | pEC50 (MT4 [6]) | pEC50 (CEM (human)) | CC50 (MT-4 (human)) [µM]
6.74 | < 4.30 | Cc1cn([C@@H]2C[C@@H](N=[N+]=[N-])[C@H](CO)O2)c(=O)n(CCOCCn2c(=O)c(C)cn([C@@H]3O[C@H](CO[Si](C)(C)C(C)(C)C)[C@@]4(OS(=O)(=O)C=C4N)[C@H]3O[Si](C)(C)C(C)(C)C)c2=O)c1=O | > 250 | > 250 | 6.51 | < 3.60 | – | –
6.47 | 4.24 | Cc1cn([C@@H]2C[C@@H](N=[N+]=[N-])[C@H](CO)O2)c(=O)n(C/C=C/Cn2c(=O)c(C)cn([C@@H]3O[C@H](CO[Si](C)(C)C(C)(C)C)[C@@]4(OS(=O)(=O)C=C4N)[C@H]3O[Si](C)(C)C(C)(C)C)c2=O)c1=O | > 250 | > 250 | 6.15 | < 3.60 | – | –
< 4.30 | < 3.60 | Cc1cn([C@@H]2O[C@H](CO[Si](C)(C)C(C)(C)C)[C@@]3(OS(=O)(=O)C=C3N)[C@H]2O[Si](C)(C)C(C)(C)C)c(=O)n(CC#CC#CCn2c(=O)c(C)cn([C@H]3O[C@@H](CO[Si](C)(C)C(C)(C)C)[C@]4(OS(=O)(=O)C=C4N)[C@@H]3O[Si](C)(C)C(C)(C)C)c2=O)c1=O | 65 | > 250 | < 4.30 | < 3.60 | – | –
6.60 | < 4.30 | COC(=O)C(C)NP(=O)(OC[C@@H]1O[C@H](n2cc(C)c(=O)n(CCCn3c(=O)c(C)cn([C@@H]4O[C@H](CO[Si](C)(C)C(C)(C)C)[C@@]5(OS(=O)(=O)C=C5N)[C@H]4O[Si](C)(C)C(C)(C)C)c3=O)c2=O)C[C@H]1O)Oc1ccccc1 (stereo partly specified) | 31 | > 250 | 6.48 | < 4.30 | – | –
6.19 | < 3.60 | COC(=O)C(C)NP(=O)(OC[C@@H]1O[C@H](n2cc(C)c(=O)n(CCCn3c(=O)c(C)cn([C@@H]4O[C@H](CO[Si](C)(C)C(C)(C)C)[C@@]5(OS(=O)(=O)C=C5N)[C@H]4O[Si](C)(C)C(C)(C)C)c3=O)c2=O)C[C@H]1N=[N+]=[N-])Oc1ccccc1 (stereo partly specified) | > 250 | > 250 | 5.49 | < 3.60 | – | –
6.64 | < 4.30 | Cc1cn([C@@H]2CC(N=[N+]=[N-])[C@H](CO)O2)c(=O)n(CC#CCn2c(=O)c(C)cn([C@@H]3O[C@H](CO[Si](C)(C)C(C)(C)C)[C@@]4(OS(=O)(=O)C=C4N)[C@H]3O[Si](C)(C)C(C)(C)C)c2=O)c1=O (stereo partly specified) | 106 | > 250 | 6.00 | < 3.60 | – | –
6.77 | 4.82 | COC(=O)C(C)NP(=O)(OC[C@H]1C=C[C@@H](n2cc(C)c(=O)n(CCCn3c(=O)c(C)cn([C@@H]4O[C@H](CO[Si](C)(C)C(C)(C)C)[C@@]5(OS(=O)(=O)C=C5N)[C@H]4O[Si](C)(C)C(C)(C)C)c3=O)c2=O)O1)Oc1ccccc1 (stereo partly specified) | 28 | 123 | 6.74 | 4.59 | – | –
7.05 | – | Cc1cn([C@@H]2O[C@H](CO[Si](C)(C)C(C)(C)C)[C@@]3(OS(=O)(=O)C=C3N)[C@H]2O[Si](C)(C)C(C)(C)C)c(=O)n(CCCn2c(=O)c(C)cn([C@H]3C[C@H](N=[N+]=[N-])[C@@H](CO)O3)c2=O)c1=O | > 100 | > 100 | 6.42 | – | – | –
